Broadly, the IC50 is the midpoint of a concentration-inhibition curve.

SMILES strings stand for the structures.

Assay [1] deals with HL-60. The experiment in a line: Cytotoxicity against human HL60 cells incubated for 48 hrs by MTT assay. In kind it is functional, cell-based. As to conditions: HL-60, 48 h. The method in brief: (§1)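 Human tumour lines (HL-60 leukemia, Hep3B liver, H460 lung, A498 renal, COLO205 colon, 2774 and SK-OV-3 ovarian) and normal Detroit 551 skin fibroblasts were exposed to a range of concentrations for 48 h. IC50 is the concentration giving 50% proliferation inhibition, as the mean of three independent determinations.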
(Tetrazolium dyes change colour on reduction, which living cells bring about.)

Assay [2] in a line: Cytotoxicity against human Hep3B cells incubated for 48 hrs by MTT assay. In kind it is functional, cell-based, Hep 3B2. The method in brief: as §1
A short description of assay [3]: Cytotoxicity against human H460 cells incubated for 48 hrs by MTT assay. As to conditions: NCI-H460, 48 h. In kind it is functional, cell-based. The method in brief: as §1
Assay [4] deals with A498. In words: Cytotoxicity against human A498 cells incubated for 48 hrs by MTT assay. Type of assay: functional, cell-based. As to conditions: A498, 48 h.
Assay [5] relates to COLO 205. The experiment in a line: Cytotoxicity against human COLO205 cells incubated for 48 hrs by MTT assay. The conditions noted are these: COLO 205, 48 h. In kind it is functional, cell-based. Put shortly:
as §1

Assay [6] can be described thus: Cytotoxicity against human 2774 cells incubated for 48 hrs by MTT assay. In kind it is functional, cell-based. The method in brief: as §1
Assay [7] relates to SK-OV-3. The experiment in a line: Cytotoxicity against human SKOV3 cells incubated for 48 hrs by MTT assay. In kind it is functional, cell-based. The conditions noted are these: SK-OV-3, 48 h. Put shortly: as §1
For assay [8], the system named is Detroit 551. In words: Cytotoxicity against human Detroit 551 cells incubated for 48 hrs by MTT assay. Type of assay: cell-based. The conditions noted are these: Detroit 551, 48 h. The method in brief: as §1

For the molecule `CCOC(=O)c1cc2c3ccccc3n(Cc3ccccc3OC)c2cn1`, the IC50 was 3.9 µM in assay [1]; 8.9 µM in assay [2]; greater than 100 µM in assay [3]; 41.3 µM in assay [4]; greater than 100 µM in assay [5]; greater than 100 µM in assay [6]. The IC50 in assay [7] and in assay [8] was greater than 100 µM throughout.

As for `CCOC(=O)c1cc2c(cn1)[nH]c1ccccc12`, the IC50 in assay [1], in assay [2], in assay [3], in assay [4], in assay [5] and in assay [6] was greater than 100 µM throughout. Besides, the IC50 in assay [7] and in assay [8] was greater than 100 µM in each case.

`O=C(O)c1cc2c3ccccc3n(Cc3ccc(Cl)cc3)c2cn1`: the IC50 in assay [1] turned out to be 3.9 µM; in assay [2], 1.2 µM; in assay [3], 15.1 µM; in assay [4] it was 9.9 µM; in assay [5], 26.5 µM.

On to `O=C(O)c1cc2c3ccccc3nc-2c[nH]1`, for which the IC50 was 75 µM in assay [1]; 75 µM in assay [2]; 70.5 µM in assay [3]; greater than 100 µM in assay [4]; 49.6 µM in assay [5]; greater than 100 µM in assay [6]. Further, the IC50 in assay [7] and in assay [8] was greater than 100 µM each time.

For the molecule `CCOC(=O)c1cc2c3ccccc3n(Cc3ccc(OC)cc3)c2cn1`, the IC50 in assay [1] was 39 µM; in assay [2], 50 µM; in assay [3] it was 50 µM; in assay [4], 38.5 µM; in assay [5] it was 36.9 µM; in assay [6], greater than 100 µM. The IC50 in assay [7] is greater than 100 µM; in assay [8], 50 µM.

As for `CCOC(=O)c1cc2c3ccccc3n(Cc3cc(OC)cc(OC)c3)c2cn1`, the IC50 in assay [1], in assay [2], in assay [3], in assay [4], in assay [5] and in assay [6] was greater than 100 µM in each case. The values for the IC50 in assay [7] and in assay [8] were 24.4 µM and greater than 100 µM, respectively.

For `O=C(O)c1cc2c3ccccc3n(Cc3ccccc3)c2cn1`, the IC50 came out at 5 µM in assay [1]; 4.4 µM in assay [2]; 18.5 µM in assay [3]; 9.2 µM in assay [4]; 31 µM in assay [5].

As for `O=C(O)c1cc2c3ccccc3n(Cc3ccc(F)cc3)c2cn1`, the IC50 in assay [4] came out at 7.6 µM; in assay [5], 33.5 µM; in assay [6], 23.5 µM; in assay [7], 27.7 µM.

`CCOC(=O)c1cc2c3ccccc3n(Cc3cc(OC)c(OC)c(OC)c3)c2cn1`: the IC50 in assay [1] is 21.9 µM; in assay [2], greater than 100 µM; in assay [3], greater than 100 µM; in assay [4], greater than 100 µM; in assay [5], greater than 100 µM; in assay [6] it was greater than 100 µM. For the same molecule, the IC50 in assay [7] and in assay [8] was greater than 100 µM each time.

As for `CCOC(=O)c1cc2c3ccccc3n(Cc3cccc(OC)c3)c2cn1`, the IC50 in assay [4] is 21.6 µM; in assay [5] it was 26.7 µM; in assay [6], greater than 100 µM; in assay [7], greater than 100 µM.

Consider `O=C(O)C1Cc2c([nH]c3ccccc23)CN1` (centres undefined), for which the IC50 in assay [3], in assay [4] and in assay [5] was greater than 50 µM in each case.

As to `CCOC(=O)c1cc2c3ccccc3n(Cc3ccncc3)c2cn1`, the IC50 in assay [4], in assay [5], in assay [6] and in assay [7] was greater than 100 µM throughout.

Consider `CCOC(=O)c1cc2c3ccccc3n(Cc3ccccc3)c2cn1`, for which the IC50 in assay [1] is greater than 100 µM; in assay [2], greater than 100 µM; in assay [3] it was greater than 100 µM; in assay [4], 48.2 µM; in assay [5], greater than 100 µM; in assay [6], 26.8 µM. The figures for the IC50 in assay [7] and in assay [8] were 3 µM and 50 µM, respectively.

As to `CCOC(=O)c1cc2c3ccccc3n(Cc3ccc(Cl)cc3)c2cn1`, the IC50 in assay [1] was greater than 100 µM; in assay [2], greater than 100 µM; in assay [3], greater than 100 µM; in assay [4], greater than 100 µM; in assay [5] it was greater than 100 µM; in assay [6] it was 16.4 µM. Also, the figures for the IC50 in assay [7] and in assay [8] were 2.9 µM and greater than 100 µM, respectively.

Consider `CCOC(=O)c1cc2c3ccccc3n(Cc3ccc(F)cc3)c2cn1`, for which the IC50 in assay [1] was greater than 100 µM; in assay [2], greater than 100 µM; in assay [3], greater than 100 µM; in assay [4] it was 50.4 µM; in assay [5] it was greater than 100 µM; in assay [6] it was greater than 100 µM. For the same molecule, the IC50 in assay [7] and in assay [8] was greater than 100 µM each time.

With `CCOC(=O)c1cc2c3ccccc3n(Cc3cccnc3)c2cn1`, the IC50 in assay [1], in assay [2], in assay [3], in assay [4], in assay [5] and in assay [6] was greater than 100 µM throughout. For the same molecule, the IC50 in assay [7] and in assay [8] was greater than 100 µM in each case.

On to `OCc1cc2c3ccccc3nc-2c[nH]1`, for which the IC50 in assay [1], in assay [2], in assay [3], in assay [4], in assay [5] and in assay [6] was greater than 100 µM in each case. For the same molecule, the IC50 in assay [7] and in assay [8] was greater than 100 µM in each case.

Consider `CCOC(=O)c1cc2c3ccccc3n(Cc3ccccn3)c2cn1`, for which the IC50 was greater than 100 µM in assay [1]; greater than 100 µM in assay [2]; greater than 100 µM in assay [3]; 46.3 µM in assay [4]; 38.7 µM in assay [5]; greater than 100 µM in assay [8].

For the origin of these results see ChEMBL document CHEMBL3608281, “Synthesis and biological evaluation of novel 3,9-substituted β-carboline derivatives as anticancer agents” (Bioorg Med Chem Lett, 2015).
